Test results: ChEMBL document CHEMBL1629622, “Isolation of VanB-type Enterococcus faecalis strains from nosocomial infections: first report of the isolation and identification of the pheromone-responsive plasmids pMG2200, Encoding VanB-type vancomycin resistance and a Bac41-type bacteriocin, and pMG2201, encoding erythromycin resistance and …” (2009)
≈ marks a conversion by molar mass, not a printed value. Calls of active or inactive are those of the source. The calls are words filed in the database; no cut-off is given here. Residues, ends and D or L forms follow the SMILES beside them.

Experiments:
Enterococcus faecalis [1] = experiment: Induction of aggregation of Enterococcus faecalis JH2SS harboring pMG2200 at 100 ng/ml; type: functional, organism-based
In short: (§1)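 Donor E. faecalis JH2SS carrying the plasmid, exposed 2 h to synthetic pheromone (cAD1, cPD1, cCF10, cOB1 or cAM373 at 100 ng/ml) or to FA2-2 culture filtrate. Aggregation (clumping) of cells scored visually afterwards. A short 10-min mating with FA2-2 followed induction.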

Enterococcus faecalis [2] = experiment: Induction of aggregation of Enterococcus faecalis JH2SS harboring pMG2201 at 100 ng/ml; type: functional, organism-based; in short: as §1
Enterococcus faecalis [3] = experiment: Induction of transfer of plasmid pMG2200 in Enterococcus faecalis JH2SS at 100 ng/ml; type: functional, organism-based
In short: (§2)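 Donor E. faecalis JH2SS carrying pMG2200 and pAM714 was exposed for 2 h to a synthetic pheromone (cCF10 or cAD1, 100 ng/ml) to induce aggregation-mating. A short 10-min mating with recipient FA2-2 followed. Transfer frequency was scored as transconjugants per donor cell at the end of mating.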

Enterococcus faecalis [4] = experiment: Induction of transfer of plasmid pAM714 in Enterococcus faecalis JH2SS at 100 ng/ml; type: functional, organism-based; in short: as §2
Enterococcus faecalis [5] = experiment: Antimicrobial activity against Enterococcus faecalis NKH13 harboring pMG2200-like and pMG2201-like plasmids after 24 hrs by agar dilution method; type: functional
In short: (§3)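 Agar dilution MICs on clinical E. faecalis isolates. Overnight Mueller-Hinton broth culture diluted 100-fold; ~5 × 10^5 cells inoculated onto Mueller-Hinton medium holding a concentration series of each drug. Incubated at 37°C and read at 24 h. Testing and interpretation follow CLSI (NCCLS) standards, with E. faecium ATCC 9790 as control strain.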

Enterococcus faecalis [6] = experiment: Antimicrobial activity against Enterococcus faecalis NKH14 harboring pMG2200-like and pMG2201-like plasmids after 24 hrs by agar dilution method; type: functional; in short: as §3
Enterococcus faecalis [7] = experiment: Antimicrobial activity against Enterococcus faecalis NKH8 harboring pMG2200-like and pMG2201-like plasmids after 24 hrs by agar dilution method; type: functional; in short: as §3
Enterococcus faecalis [8] = experiment: Antimicrobial activity against Enterococcus faecalis NKH2 harboring pMG2200-like and pMG2201-like plasmids after 24 hrs by agar dilution method; type: functional; in short: as §3
Enterococcus faecalis [9] = experiment: Antimicrobial activity against Enterococcus faecalis NKH1 harboring pMG2200-like plasmid after 24 hrs by agar dilution method; type: functional; in short: as §3
Enterococcus faecalis [10] = experiment: Antimicrobial activity against Enterococcus faecalis NKH10 harboring pMG2200-like and pMG2201-like plasmids after 24 hrs by agar dilution method; type: functional; in short: as §3
Enterococcus faecalis [11] = experiment: Antimicrobial activity against Enterococcus faecalis NKH12 harboring pMG2200-like and pMG2201-like plasmids after 24 hrs by agar dilution method; type: functional; in short: as §3
Enterococcus faecalis [12] = experiment: Antimicrobial activity against Enterococcus faecalis NKH9 harboring pMG2200-like and pMG2201-like plasmids after 24 hrs by agar dilution method; type: functional; in short: as §3
Enterococcus faecalis [13] = experiment: Antimicrobial activity against Enterococcus faecalis NKH17 harboring pMG2200-like plasmid after 24 hrs by agar dilution method; type: functional; in short: as §3
Enterococcus faecalis [14] = experiment: Antimicrobial activity against Enterococcus faecalis NKH7 harboring pMG2200-like plasmid after 24 hrs by agar dilution method; type: functional; in short: as §3
Enterococcus faecalis [15] = experiment: Antimicrobial activity against Enterococcus faecalis NKH16 harboring pMG2200-like plasmid after 24 hrs by agar dilution method; type: functional; in short: as §3
Enterococcus faecalis [16] = experiment: Antimicrobial activity against Enterococcus faecalis NKH11 harboring pMG2200-like plasmid after 24 hrs by agar dilution method; type: functional; in short: as §3
Enterococcus faecalis [17] = experiment: Antimicrobial activity against Enterococcus faecalis NKH4 harboring pMG2200-like and pMG2201-like plasmids after 24 hrs by agar dilution method; type: functional; in short: as §3
Enterococcus faecalis [18] = experiment: Antimicrobial activity against Enterococcus faecalis NKH18 harboring pMG2200-like and pMG2201-like plasmids after 24 hrs by agar dilution method; type: functional; in short: as §3
Enterococcus faecalis [19] = experiment: Antimicrobial activity against Enterococcus faecalis NKH5 harboring pMG2200-like plasmid after 24 hrs by agar dilution method; type: functional; in short: as §3
Enterococcus faecalis [20] = experiment: Antimicrobial activity against Enterococcus faecalis NKH15 harboring pMG2200-like and pMG2201-like plasmids after 24 hrs by agar dilution method; type: functional; in short: as §3
Enterococcus faecalis [21] = experiment: Antimicrobial activity against Enterococcus faecalis NKH3 harboring pMG2200-like and pMG2201-like plasmids after 24 hrs by agar dilution method; type: functional; in short: as §3
Enterococcus faecalis [22] = experiment: Antimicrobial activity against Enterococcus faecalis NKH6 harboring pMG2200-like and pMG2201-like plasmids after 24 hrs by agar dilution method; type: functional; in short: as §3

For CC(C)C[C@H](NC(=O)[C@H](CO)NC(=O)[C@H](Cc1ccccc1)NC(=O)[C@@H](N)CC(C)C)C(=O)N[C@H](C(=O)N[C@@H](CC(C)C)C(=O)N[C@@H](C)C(=O)NCC(=O)O)C(C)C (H-LFSLVLAG-OH), the Activity (Enterococcus faecalis [1]) was “inactive”, the Activity (Enterococcus faecalis [2]) was “Active” and the Activity (Enterococcus faecalis [3]) was “inactive”. The Activity (Enterococcus faecalis [4]) was “Active”.

In the case of CC(C)C[C@H](NC(=O)[C@@H](NC(=O)[C@H](C)NC(=O)[C@@H](N)C(C)C)C(C)C)C(=O)N[C@H](C(=O)N[C@@H](CC(C)C)C(=O)NCC(=O)N[C@@H](C)C(=O)O)C(C)C (H-VAVLVLGA-OH), the Activity (Enterococcus faecalis [1]) is reported as “inactive” and the Activity (Enterococcus faecalis [2]) is reported as “inactive”.

Compound CN[C@H](CC(C)C)C(=O)N[C@H]1C(=O)N[C@@H](CC(N)=O)C(=O)N[C@H]2C(=O)N[C@H]3C(=O)N[C@H](C(=O)N[C@H](C(=O)O)c4cc(O)cc(O)c4-c4cc3ccc4O)[C@H](O)c3ccc(c(Cl)c3)Oc3cc2cc(c3O[C@@H]2O[C@H](CO)[C@@H](O)[C@H](O)[C@H]2O[C@H]2C[C@](C)(N)[C@H](O)[C@H](C)O2)Oc2ccc(cc2Cl)[C@H]1O [VANCOMYCIN] has an MIC (Enterococcus faecalis [5]; NKH13, 24 h) of 256 µg/mL (≈ 177 µM), an MIC (Enterococcus faecalis [6]; NKH14, 24 h) of 256 µg/mL (≈ 177 µM) and an MIC (Enterococcus faecalis [7]; NKH8, 24 h) of 256 µg/mL (≈ 177 µM). For the same compound, the MIC (Enterococcus faecalis [8]; NKH2, 24 h) was 256 µg/mL (≈ 177 µM), the MIC (Enterococcus faecalis [9]; NKH1, 24 h) was 128 µg/mL (≈ 88.3 µM) and the MIC (Enterococcus faecalis [10]; NKH10, 24 h) was 256 µg/mL (≈ 177 µM). For the same compound, the MIC (Enterococcus faecalis [11]; NKH12, 24 h) was 256 µg/mL (≈ 177 µM), the MIC (Enterococcus faecalis [12]; NKH9, 24 h) was 256 µg/mL (≈ 177 µM) and the MIC (Enterococcus faecalis [13]; NKH17, 24 h) was 32 µg/mL (≈ 22.1 µM).

In the case of GENTAMICIN, the MIC (Enterococcus faecalis [5]) is reported as > 1020 µg/mL, the MIC (Enterococcus faecalis [6]) is reported as > 1020 µg/mL and the MIC (Enterococcus faecalis [14]) is reported as > 1020 µg/mL. The MIC (Enterococcus faecalis [7]) was > 1020 µg/mL, the MIC (Enterococcus faecalis [8]) was > 1020 µg/mL and the MIC (Enterococcus faecalis [15]) was > 1020 µg/mL. The MIC (Enterococcus faecalis [9]) was > 1020 µg/mL, the MIC (Enterococcus faecalis [16]) was > 1020 µg/mL and the MIC (Enterococcus faecalis [17]) was > 1020 µg/mL. The MIC (Enterococcus faecalis [18]) was > 1020 µg/mL, the MIC (Enterococcus faecalis [10]) was > 1020 µg/mL and the MIC (Enterococcus faecalis [19]) was > 1020 µg/mL. For the same compound, the MIC (Enterococcus faecalis [20]) was > 1020 µg/mL, the MIC (Enterococcus faecalis [21]) was > 1020 µg/mL and the MIC (Enterococcus faecalis [11]) was > 1020 µg/mL. The MIC (Enterococcus faecalis [12]) was 1020 µg/mL, the MIC (Enterococcus faecalis [13]) was > 1020 µg/mL and the MIC (Enterococcus faecalis [22]) was > 1020 µg/mL.

CC[C@H](C)[C@H](NC(=O)[C@H](C)N)C(=O)N[C@@H](Cc1ccccc1)C(=O)N[C@H](C(=O)N[C@@H](CC(C)C)C(=O)N[C@@H](C)C(=O)N[C@@H](CO)C(=O)O)[C@@H](C)CC (H-AIFILAS-OH) was tested, and the Activity (Enterococcus faecalis [1]) was “inactive” and the Activity (Enterococcus faecalis [2]) was “inactive”.

For O=C(N[C@H](CO)[C@H](O)c1ccc([N+](=O)[O-])cc1)C(Cl)Cl [CHLORAMPHENICOL], the MIC (Enterococcus faecalis [5]; NKH13, 24 h) was 8 µg/mL (≈ 24.8 µM), the MIC (Enterococcus faecalis [6]; NKH14, 24 h) was 8 µg/mL (≈ 24.8 µM) and the MIC (Enterococcus faecalis [14]; NKH7, 24 h) was 4 µg/mL (≈ 12.4 µM). The MIC (Enterococcus faecalis [7]; NKH8, 24 h) was 8 µg/mL (≈ 24.8 µM), the MIC (Enterococcus faecalis [8]; NKH2, 24 h) was 8 µg/mL (≈ 24.8 µM) and the MIC (Enterococcus faecalis [15]; NKH16, 24 h) was 4 µg/mL (≈ 12.4 µM). The MIC (Enterococcus faecalis [9]; NKH1, 24 h) was 8 µg/mL (≈ 24.8 µM), the MIC (Enterococcus faecalis [16]; NKH11, 24 h) was 8 µg/mL (≈ 24.8 µM) and the MIC (Enterococcus faecalis [17]; NKH4, 24 h) was 8 µg/mL (≈ 24.8 µM). It also gave an MIC (Enterococcus faecalis [18]; NKH18, 24 h) of 8 µg/mL (≈ 24.8 µM), an MIC (Enterococcus faecalis [10]; NKH10, 24 h) of 8 µg/mL (≈ 24.8 µM) and an MIC (Enterococcus faecalis [19]; NKH5, 24 h) of 4 µg/mL (≈ 12.4 µM). It also gave an MIC (Enterococcus faecalis [20]; NKH15, 24 h) of 8 µg/mL (≈ 24.8 µM), an MIC (Enterococcus faecalis [21]; NKH3, 24 h) of 8 µg/mL (≈ 24.8 µM) and an MIC (Enterococcus faecalis [11]; NKH12, 24 h) of 8 µg/mL (≈ 24.8 µM). The MIC (Enterococcus faecalis [12]; NKH9, 24 h) was 8 µg/mL (≈ 24.8 µM), the MIC (Enterococcus faecalis [13]; NKH17, 24 h) was 4 µg/mL (≈ 12.4 µM) and the MIC (Enterococcus faecalis [22]; NKH6, 24 h) was 8 µg/mL (≈ 24.8 µM).

CN[C@@H]1[C@H](O[C@H]2[C@H](O[C@H]3[C@H](O)[C@@H](O)[C@H](N=C(N)N)[C@@H](O)[C@@H]3N=C(N)N)O[C@@H](C)[C@]2(O)C=O)O[C@@H](CO)[C@H](O)[C@H]1O [STREPTOMYCIN] gave an MIC (Enterococcus faecalis [5]; NKH13, 24 h) of 32 µg/mL (≈ 55 µM), an MIC (Enterococcus faecalis [6]; NKH14, 24 h) of 32 µg/mL (≈ 55 µM) and an MIC (Enterococcus faecalis [14]; NKH7, 24 h) of 32 µg/mL (≈ 55 µM). The MIC (Enterococcus faecalis [7]; NKH8, 24 h) was 32 µg/mL (≈ 55 µM), the MIC (Enterococcus faecalis [8]; NKH2, 24 h) was 32 µg/mL (≈ 55 µM) and the MIC (Enterococcus faecalis [15]; NKH16, 24 h) was 32 µg/mL (≈ 55 µM). The MIC (Enterococcus faecalis [9]; NKH1, 24 h) was 32 µg/mL (≈ 55 µM), the MIC (Enterococcus faecalis [16]; NKH11, 24 h) was 32 µg/mL (≈ 55 µM) and the MIC (Enterococcus faecalis [17]; NKH4, 24 h) was 32 µg/mL (≈ 55 µM). It also gave an MIC (Enterococcus faecalis [18]; NKH18, 24 h) of 32 µg/mL (≈ 55 µM), an MIC (Enterococcus faecalis [10]; NKH10, 24 h) of 32 µg/mL (≈ 55 µM) and an MIC (Enterococcus faecalis [19]; NKH5, 24 h) of 32 µg/mL (≈ 55 µM). It also gave an MIC (Enterococcus faecalis [20]; NKH15, 24 h) of 32 µg/mL (≈ 55 µM), an MIC (Enterococcus faecalis [21]; NKH3, 24 h) of 32 µg/mL (≈ 55 µM) and an MIC (Enterococcus faecalis [11]; NKH12, 24 h) of 32 µg/mL (≈ 55 µM). The MIC (Enterococcus faecalis [12]; NKH9, 24 h) was 32 µg/mL (≈ 55 µM), the MIC (Enterococcus faecalis [13]; NKH17, 24 h) was 32 µg/mL (≈ 55 µM) and the MIC (Enterococcus faecalis [22]; NKH6, 24 h) was 32 µg/mL (≈ 55 µM).
